In ChEMBL document CHEMBL3259650, “Synthesis of symmetrically substituted 3,3-dibenzyl-4-hydroxy-3,4-dihydro-1H-quinolin-2-ones, as novel quinoline derivatives with antibacterial activity” (Eur J Med Chem, 2014):
Converted amounts (≈) assume the structure as drawn. The source made the active and inactive calls. The rule behind the calls is not given here.

Columns and labels:
Bacillus spizizenii = assay: Antibacterial activity against Bacillus subtilis ATCC 6633 assessed as growth inhibition after 24 hrs by micro dilution method; assay type: functional; settings: ATCC 6633, 24 h
Summary of the method: (§1)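 MIC determined by broth microdilution in casein soy broth (pH 7.3) at an inoculum of 10^5 CFU/mL, incubated 24 h at 37 C. Levofloxacin was the comparator and controls were run alongside. Samples were tested in quadruplicate.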

Staphylococcus aureus [1] = assay: Antibacterial activity against Staphylococcus aureus ATCC 6538p assessed as growth inhibition after 24 hrs by micro dilution method; assay type: functional; summary of the method: as §1
Shigella sonnei [2] = assay: Antibacterial activity against Shigella sonnei ATCC 15305 assessed as growth inhibition after 24 hrs by micro dilution method; assay type: functional; settings: ATCC 15305, 24 h; summary of the method: as §1
Pseudomonas aeruginosa = assay: Antibacterial activity against Pseudomonas aeruginosa ATCC […] assessed as growth inhibition after 24 hrs by micro dilution method; assay type: functional; summary of the method: as §1
Escherichia coli [3] = assay: Antibacterial activity against Escherichia coli ATCC 25922 assessed as growth inhibition after 24 hrs by micro dilution method; assay type: functional; settings: ATCC 25922, 24 h; summary of the method: as §1
Staphylococcus aureus [4] = assay: Antibacterial activity against Staphylococcus aureus ATCC 6538p; assay type: functional; summary of the method: as §1
Shigella sonnei [5] = assay: Antibacterial activity against Shigella sonnei ATCC 15305; assay type: functional
Escherichia coli [6] = assay: Antibacterial activity against Escherichia coli ATCC 25922; assay type: functional
Enterococcus sp. [7] = assay: Antibacterial activity against Enterococcus sp. ATCC 6589 assessed as growth inhibition after 24 hrs by micro dilution method; assay type: functional; settings: ATCC 6589, 24 h; summary of the method: as §1
Klebsiella aerogenes = assay: Antibacterial activity against Enterobacter aerogenes ATCC 13048 assessed as growth inhibition after 24 hrs by micro dilution method; assay type: functional; settings: ATCC 13048, 24 h; summary of the method: as §1
Salmonella typhimurium [8] = assay: Antibacterial activity against Salmonella typhimurium ATCC 14028 assessed as growth inhibition after 24 hrs by micro dilution method; assay type: functional, Salmonella enterica subsp. enterica serovar Typhimurium; settings: Salmonella enterica, ATCC 14028, 24 h; summary of the method: as §1
Burkholderia cepacia [9] = assay: Antibacterial activity against Burkholderia cepacia ATCC 17759 assessed as growth inhibition after 24 hrs by micro dilution method; assay type: functional; settings: ATCC 17759, 24 h; summary of the method: as §1
Morganella morganii [10] = assay: Antibacterial activity against Morganella morganii ATCC 8019 assessed as growth inhibition after 24 hrs by micro dilution method; assay type: functional; settings: ATCC 8019, 24 h; summary of the method: as §1
Enterococcus sp. [11] = assay: Antibacterial activity against Enterococcus sp. ATCC 6589; assay type: functional
Salmonella typhimurium [12] = assay: Antibacterial activity against Salmonella typhimurium ATCC 14028; assay type: functional, Salmonella enterica subsp. enterica serovar Typhimurium; summary of the method: as §1
Burkholderia cepacia [13] = assay: Antibacterial activity against Burkholderia cepacia ATCC 17759; assay type: functional
Morganella morganii [14] = assay: Antibacterial activity against Morganella morganii ATCC 8019; assay type: functional
Enterococcus sp. [15] = assay: Antibacterial activity against Enterococcus sp. ATCC 6589 assessed as growth inhibition by measuring turbidity of medium at 6.25 to 100 ug/mL measured over 10 hrs by microplate reader analysis; assay type: functional, organism-based
Summary of the method: (§2)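 Overnight casein soy broth cultures (37 C) were centrifuged, resuspended in fresh medium and adjusted to about 5 10^7 cells/mL (OD620 0.2). Cells were grown in microplate wells to mid-log phase, then twofold serial dilutions of the test agents in fresh medium were added. OD620 was read every 15 min at 23 C for 10 h, with 30 s shaking between reads. Runs were in quadruplicate.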

Enterococcus sp. [16] = assay: Antibacterial activity against Enterococcus sp. ATCC 6589 assessed as growth inhibition by measuring turbidity of medium at 3.12 ug/mL measured after 3 hrs by microplate reader analysis; assay type: functional, organism-based; summary of the method: as §2

Row | MIC (Bacillus spizizenii) | MIC (Staphylococcus aureus [1]) | MIC (Shigella sonnei [2]) | MIC (Pseudomonas aeruginosa) | MIC (Escherichia coli [3]) | MIC (Enterococcus sp. [7]) | MIC (Klebsiella aerogenes) | MIC (Salmonella typhimurium [8]) | MIC (Burkholderia cepacia [9]) | MIC (Morganella morganii [10]) | SMILES | MLC (Staphylococcus aureus [4]) | MLC (Shigella sonnei [5]) | MLC (Escherichia coli [6]) | MLC (Enterococcus sp. [11]) | MLC (Salmonella typhimurium [12]) | MLC (Burkholderia cepacia [13]) | MLC (Morganella morganii [14]) | growth inhibition (GI) (Enterococcus sp. [15]) | growth inhibition (GI) (Enterococcus sp. [16])
1 | 100 µg/mL (≈ 268 µM) | 100 µg/mL (≈ 268 µM) | 100 µg/mL (≈ 268 µM) | 100 µg/mL (≈ 268 µM) | 100 µg/mL (≈ 268 µM) | – | – | – | – | – | COc1cccc2c1NC(=O)C(Cc1ccccc1)(Cc1ccccc1)C2O (stereo unspecified) | >200 µg/mL | >200 µg/mL | >200 µg/mL | – | – | – | – | – | –
2 | 50 µg/mL (≈ 140 µM) | 100 µg/mL (≈ 280 µM) | 100 µg/mL (≈ 280 µM) | 100 µg/mL (≈ 280 µM) | 50 µg/mL (≈ 140 µM) | – | – | – | – | – | CN1C(=O)C(Cc2ccccc2)(Cc2ccccc2)C(O)c2ccccc21 (stereo unspecified) | >200 µg/mL | >200 µg/mL | >200 µg/mL | – | – | – | – | – | –
3 | 3.12 µg/mL | 3.12 µg/mL | 3.12 µg/mL | 3.12 µg/mL | 3.12 µg/mL | 0.78 µg/mL | 0.78 µg/mL | 0.78 µg/mL | 0.78 µg/mL | 0.78 µg/mL | C[C@H]1COc2c(N3CCN(C)CC3)c(F)cc3c(=O)c(C(=O)O)cn1c23.C[C@H]1COc2c(N3CCN(C)CC3)c(F)cc3c(=O)c(C(=O)O)cn1c23.O [LEVOFLOXACIN] | 3.12 µg/mL | 3.12 µg/mL | 3.12 µg/mL | 0.78 µg/mL | 0.78 µg/mL | 0.78 µg/mL | 0.78 µg/mL | Active | –
4 | 25 µg/mL (≈ 69.2 µM) | 50 µg/mL (≈ 138 µM) | 25 µg/mL (≈ 69.2 µM) | 50 µg/mL (≈ 138 µM) | 25 µg/mL (≈ 69.2 µM) | – | – | – | – | – | O=C1Nc2ccc(F)cc2C(O)C1(Cc1ccccc1)Cc1ccccc1 (stereo unspecified) | >200 µg/mL | >200 µg/mL | >200 µg/mL | – | – | – | – | – | –
5 | 100 µg/mL (≈ 231 µM) | 100 µg/mL (≈ 231 µM) | 200 µg/mL (≈ 461 µM) | > 200 µg/mL | 100 µg/mL (≈ 231 µM) | – | – | – | – | – | O=C1N(Cc2ccccc2)c2ccccc2C(O)C1(Cc1ccccc1)Cc1ccccc1 (stereo unspecified) | >200 µg/mL | >200 µg/mL | >200 µg/mL | – | – | – | – | – | –
6 | > 200 µg/mL | > 200 µg/mL | > 200 µg/mL | > 200 µg/mL | 100 µg/mL (≈ 233 µM) | – | – | – | – | – | CCOC(=O)CN1C(=O)C(Cc2ccccc2)(Cc2ccccc2)C(O)c2ccccc21 (stereo unspecified) | – | – | >200 µg/mL | – | – | – | – | – | –
7 | 1.56 µg/mL (≈ 3.78 µM) | 6.25 µg/mL (≈ 15.2 µM) | 6.25 µg/mL (≈ 15.2 µM) | 100 µg/mL (≈ 243 µM) | 1.52 µg/mL (≈ 3.69 µM) | – | – | – | – | – | O=C1Nc2ccccc2C(O)C1(Cc1ccc(Cl)cc1)Cc1ccc(Cl)cc1 (stereo unspecified) | 100 µg/mL (≈ 243 µM) | 100 µg/mL (≈ 243 µM) | 25 µg/mL (≈ 60.6 µM) | – | – | – | – | – | –
8 | 12.5 µg/mL (≈ 30.3 µM) | 12.5 µg/mL (≈ 30.3 µM) | 12.5 µg/mL (≈ 30.3 µM) | 100 µg/mL (≈ 243 µM) | 12.5 µg/mL (≈ 30.3 µM) | – | – | – | – | – | O=C1Nc2ccccc2C(O)C1(Cc1ccccc1Cl)Cc1ccccc1Cl (stereo unspecified) | 200 µg/mL (≈ 485 µM) | 200 µg/mL (≈ 485 µM) | 200 µg/mL (≈ 485 µM) | – | – | – | – | – | inactive
9 | 100 µg/mL (≈ 248 µM) | 100 µg/mL (≈ 248 µM) | 100 µg/mL (≈ 248 µM) | 100 µg/mL (≈ 248 µM) | 100 µg/mL (≈ 248 µM) | – | – | – | – | – | COc1ccc(CC2(Cc3ccc(OC)cc3)C(=O)Nc3ccccc3C2O)cc1 (stereo unspecified) | 200 µg/mL (≈ 496 µM) | >200 µg/mL | >200 µg/mL | – | – | – | – | – | –
